S1P1 ag pot = activates or potentiates agonism at human S1P1 receptor; 56,000 compounds, 0.57% hits; P21453; activation, % at 9.5 µM; S1P1 CRE-bla cells, forskolin, beta-lactamase FRET, potentiator mode; S1P1 agonist co-added at EC20, 2 nM; 100% = saturating reference agonist, 0% = basal;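 active = activation above a cutoff set at the mean activation of all tested compounds plus 3 SD, cut at about 54% in these data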;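 also: forskolin at 4 µM as EC80 and the EC20 agonist is SEW2871; 100% = SEW2871 at its EC100 plus forskolin at EC80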
Target sequence (P21453 whole entry, looked up): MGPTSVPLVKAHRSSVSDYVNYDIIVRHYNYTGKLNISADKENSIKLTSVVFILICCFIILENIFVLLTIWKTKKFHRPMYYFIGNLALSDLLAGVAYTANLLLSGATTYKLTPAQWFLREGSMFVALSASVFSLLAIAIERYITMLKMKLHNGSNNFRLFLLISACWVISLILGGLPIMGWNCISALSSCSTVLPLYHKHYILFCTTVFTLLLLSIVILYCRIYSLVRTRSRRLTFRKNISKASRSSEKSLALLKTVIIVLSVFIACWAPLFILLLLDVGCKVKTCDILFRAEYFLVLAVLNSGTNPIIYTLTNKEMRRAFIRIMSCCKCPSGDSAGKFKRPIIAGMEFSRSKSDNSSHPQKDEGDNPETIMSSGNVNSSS
M1 antagonist = antagonists of rat M1 muscarinic receptor; CHO-M1 cells, Fluo-4 calcium, ACh EC80 antagonist mode; active compounds read low; B-score at 10 µM; AID 628; 64,000 compounds, 3.4% hits;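 active = calcium fluorescence response, raw or row-and-column corrected B-score, differing from the plate sample mean either way at a set confidence level, mostly lower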
M1 agonist = activates the M1 muscarinic receptor. CHO-M1 cells, Fluo-4 calcium fluorescence, agonist mode; active compounds read high. B-score at 10 µM. 64,000 compounds, 3% hits. AID 626;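 active = fluorescence rise, raw or as B-score row- and column-corrected plate score, outside the 99.7% band of its plate's samples, either direction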
D1 mod = allosterically modulates the human D1 dopamine receptor. P21728. AID 641. HEK293 D1, CRE-luciferase, dopamine EC30 potentiation; actives deviate in either direction. B-score at 10 µM. 58,000 compounds, 5.9% hits;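 active = luminescence count or its row- and column-corrected plate score outside the 99.7% band of the plate's sample wells, on either side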
S1P3 ag = activates the human S1P3 receptor | Q99500 | S1P3 NFAT-BLA reporter cells, agonism, FRET ratio; relative to 1 µM S1P, basal subtracted | activation, % at 4.5 µM | 60,000 compounds, 0.1% hits;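 active = activation above the screen-wide mean plus 3 SD, cut at about 4.5% in these data, passing the limit was not always enough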
Target sequence (Q99500 whole entry, looked up): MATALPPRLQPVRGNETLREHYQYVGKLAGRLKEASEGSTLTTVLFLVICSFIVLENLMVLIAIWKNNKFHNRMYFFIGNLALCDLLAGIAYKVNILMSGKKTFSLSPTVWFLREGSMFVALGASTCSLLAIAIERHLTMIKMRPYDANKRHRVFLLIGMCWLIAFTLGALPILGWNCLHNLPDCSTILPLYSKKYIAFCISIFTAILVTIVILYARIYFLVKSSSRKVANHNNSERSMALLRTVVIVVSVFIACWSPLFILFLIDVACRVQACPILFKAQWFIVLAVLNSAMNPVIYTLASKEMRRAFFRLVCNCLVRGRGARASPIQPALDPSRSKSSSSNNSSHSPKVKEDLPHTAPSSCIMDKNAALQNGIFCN
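material = human S1P3 NFAT-BLA reporter CHO cells | schedule = 4 h compound at 37 °C, 2 h substrate at RT | measured by = fluorescent BLA substrate, ex 405 nm, em 460/535 nm ratio | controls = 1 µM S1P reference | replication = primary once, confirmation triplicate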
M1 agonist conf = confirmation of rat M1 muscarinic receptor agonists | CHO-M1 cells, Fluo-4 calcium fluorescence, agonist mode; actives lie on both sides | shares compounds with M1 agonist | AID 1488 | 1,700 compounds, 19% hits | fluorescence change (max-min) at 10 µM;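 active = fluorescence change differs from the solvent-only DMSO control mean at a set confidence level in both duplicate runs; inconclusive = differs from solvent-only control mean in just one of two runs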;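 also: an EC20 dose of acetylcholine follows compound addition during the same imaging run; raw fluorescence intensity difference in instrument units with no normalization to controls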
M4 ag counter = activates rat M4 receptor in counter-screen for M1 agonists. shares compounds with M1 agonist. CHO M4/Gqi5 cells, Fluo-4 calcium fluorescence, agonist mode; actives lie on both sides. fluorescence change (max-min) at 10 µM. 1,700 compounds, 9% hits;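 active = fluorescence change differing from the plate's solvent-only control wells at 99.7% confidence in both duplicates, whether higher or lower; inconclusive = differs from solvent controls in only one of two duplicates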
M1 antag conf = M1 muscarinic receptor (rat) antagonism, confirmed; 1,700 compounds, 43% hits; shares compounds with M1 antagonist; calcium response (max-min fluorescence) at 10 µM; CHO-M1 cells, Fluo-4 calcium, ACh EC80 antagonism; active compounds read low;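 active = calcium response below the same-plate mean of wells given acetylcholine alone at its 80%-effect dose, minus 3 SD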;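 also: raw fluorescence intensity difference in arbitrary instrument units and not normalized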
mGluR4 antag = selectivity test for M1 antagonists: human mGluR4 receptor. shares compounds with M1 antagonist. CHO-mGluR4 calcium flux, Fluo-4 fluorescence, glutamate EC80; active compounds read low. fluorescence response (max-min) at 10 µM. 1,700 compounds, 0.9% hits;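 active = fluorescence response below the plate's average for near-maximal glutamate wells, less 3 SD of those wells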;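 also: raw unnormalized fluorescence span taken in the window right after glutamate addition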
D1 PAM confirm = D1 receptor (human) allosteric modulation, confirmed | 2,200 compounds, 88% hits | AID 642 | shares compounds with D1 mod | HEK293 D1 CRE-luciferase, dopamine EC30 potentiation; active compounds read high | luminescence at 10 µM;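 active = luminescence in either of two replicates above the same-plate mean plus 3 SD of the low-dose dopamine control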
D1 no dopamine = D1 (human) signaling in absence of dopamine; shares compounds with D1 mod; HEK293 D1 CRE-luciferase, luminescence, no dopamine; active compounds read high; luminescence at 10 µM; 1,900 compounds, 0.8% hits; AID 646; in the data active = luminescence above about 3900
Isoprot counter = counter-screen for D1 modulators: isoproterenol response in HEK293 cells | calls only at 10 µM | 2,200 compounds, 63% hits | AID 647 | shares compounds with D1 mod | HEK293 D1 CRE-luciferase, isoproterenol EC30 counter-screen;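 active = luminescence in either replicate above plate mean of wells with a partly effective reference agonist dose plus 3 SD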;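 also: isoproterenol raises cAMP through native beta-adrenoceptor Gs so signal bypasses D1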
Numbers without * were called inactive; ? = inconclusive; . = not tested or not shown; + = active, no number. Compounds with a hit are over-represented: about 11% of the library has one in this group of screens.

SMILES	S1P1 ag pot	M1 antagonist	M1 agonist	D1 mod	S1P3 ag	M1 agonist conf	M4 ag counter	others
CCCS(=O)(=O)N1CCN(CC2CC3C=CC2C3)CC1 (stereo not given)	-8	0.59	3.1*	0.47	7	-9.9	?
COC(=O)c1sc(NC(=O)Cc2cccs2)nc1C	28	1.5	0.78	0.84	-1	.	.
O=C(CSc1ccc2nnc(-c3ccc(Cl)cc3)n2n1)N1CCN(c2ccccc2)CC1	-17	-0.029	0.52	-0.023	-1	.	.
COC(=O)c1cc2ccsc2n1Cc1cc(=O)n2ccccc2n1	0	-7.4*	-1.8*	.	0	-16	-47	M1 antag conf=28*;mGluR4 antag=201
O=c1oc(-c2ccco2)nc2ccccc12	-22	0.046	0.24	0.29	-1	.	.
COc1cc(-c2nnc3n2N=C(c2ccccc2)CS3)cc(OC)c1OC	-18	-0.35	4.6*	1.9*	-1	?	-48	D1 PAM confirm=7188*;D1 no dopamine=1768;Isoprot counter=+
COc1ccccc1N1CCN(Cc2ccc(OC)c(OC)c2OC)CC1	-23	-6.3*	-2.6*	0.045	-2	-16	-36	M1 antag conf=601;mGluR4 antag=197
Cc1nc(SCC(=O)O)c2oc3ccccc3c2n1	-2	0.046	-0.57	1.4	0	.	.
CCOC(=O)c1cnc(-n2nc(C)cc2C)nc1Nc1ccc2c(c1)OCO2	4	-0.57	0.22	1.8	-1	.	.
C=C(C)Cn1c(SCCCO)nc2c1c(=O)[nH]c(=O)n2C	-9	-0.72	-0.47	3.3	0	.	.
c1cncc(-c2nnc3sc(C4CCCCC4)nn23)c1	-24	0.82	0.73	.	-1	.	.
CCCSc1nnc2nc3c(nn12)c1ccccc1n3C	-32	-0.049	1.6	3	0	.	.
c1ccc2c(c1)nc(-c1ccncc1)n1nnnc21	-13	-0.27	-0.5	3.4	0	.	.
COc1nc(N(c2ccccc2)c2ccccc2)nc(-n2ccnc2)n1	2	-1	3.4*	4.3*	1	-11	-28	D1 PAM confirm=12628*;D1 no dopamine=1456;Isoprot counter=+
CC(=O)NC1CC(C)(C)N(OC(C)=O)C(C)(C)C1	.	-0.075	0.021	0.22	.	.	.
c1ccc(Cn2c(-c3ccco3)nc3nc4ccccc4nc32)cc1	-2	-0.53	3.7*	3.5*	2	?	?	D1 PAM confirm=7452*;D1 no dopamine=1544;Isoprot counter=+
NC(=O)Cn1nnc(-c2ccc(C(F)(F)F)cc2)n1	.	0.53	-1.9	0.69	-1	.	.
COc1cc(C2C(C#N)=C(N)Oc3cc(N(C)C)ccc32)cc2c1OCO2 (stereo not given)	9	-0.25	45*	7.3*	-2	206*	203*	D1 PAM confirm=15056*;D1 no dopamine=1964;Isoprot counter=+
C#CC1(O)CC(C)N(C)C(C)C1 (stereo not given)	-2	0.28	2.4*	-1.5	-1	-11	-24
COc1ccc(N2CCN(C(=O)c3ccc(NS(=O)(=O)c4ccc(F)c(F)c4)cc3)CC2)cc1	.	-0.24	2.3*	-0.03	.	-8.5	-35
O=C(c1cccs1)N1CCN(CCc2ccccc2)CC1	7	-0.12	-0.1	-2.1	0	.	.
O=C(C1CCN(S(=O)(=O)c2cccc3cccnc23)CC1)N1CCn2c1nc1ccccc12	-10	6.6*	22*	4.9*	1	-11	-43	D1 PAM confirm=12004*;D1 no dopamine=2024;Isoprot counter=+
CCCCc1nc(NCC2CCCO2)c(C#N)c2c1COC(C)(C)C2 (stereo not given)	-12	-0.16	0.25	.	-5	.	.
CCOC(=O)C1=C(N)Oc2c(oc(CO)cc2=O)C1c1c(F)cccc1Cl (stereo not given)	-11	-0.1	0.26	-0.035	3	.	.
O=C(c1nc(-c2ccccc2)n(-c2ccccc2)n1)N1CCN(S(=O)(=O)c2ccccc2)CC1	2	-3.8*	3.8*	-0.39	1	-8	?
SMILES	S1P1 ag pot	M1 antagonist	M1 agonist	D1 mod	S1P3 ag	M1 agonist conf	M4 ag counter	others
CC1(CC(=O)O)SC(=O)NC1=O (stereo not given)	8	0.36	-0.59	0.054	-1	.	.
O=c1c2c3c(sc2nc2sc(CN4CCOCC4)cn12)CCCC3	-4	-0.29	-3.3*	0.2	0	-18	?
Cc1cc(Nc2ccc(Br)c(C)c2)n2nc(C)nc2n1	-39	-0.0012	4.7*	.	-1	?	-39
CCOC(=O)C1CCCN(C2CC(=O)N(c3cccc(C(F)(F)F)c3)C2=O)C1 (stereo not given)	2	-3.3*	9*	.	-1	67*	-38	M1 antag conf=619;mGluR4 antag=238
COc1cccc(C(c2nnnn2Cc2ccccc2)N2CCN(C(=O)c3ccco3)CC2)c1OC (stereo not given)	28	-11*	-2.3*	0.15	-1	-13	-13	M1 antag conf=514;mGluR4 antag=184
CCn1cc(C(=O)NC2CCCCC2C)c(=O)c2ccc(C)nc21 (stereo not given)	-4	0.81	0.42	0.85	1	.	.
CCC(=O)Nc1nonc1-c1nc2ccccc2n1CCC(C)C	18	-0.055	0.56	0.73	1	.	.
CCOC(=O)Cc1csc(NC(=O)COc2ccccc2)n1	.	-1	-1.4	0.048	-1	.	.
O=C(NCc1ccc2c(c1)OCO2)C1CCN(c2ccc(S(=O)(=O)N3CCCC3)cc2)CC1	.	-1.9	2.6*	.	.	-14	-33
Cc1ccc(CN2C(=O)CCC2C(=O)NCc2ccco2)cc1 (stereo not given)	4	0.65	0.33	0.29	-1	.	.
Cc1ccc(S(=O)(=O)c2cc3c(=O)n4ccccc4nc3n(C)c2=N)cc1	-13	-0.015	5.1*	5.3*	4	-11	?	D1 PAM confirm=13268*;D1 no dopamine=1724;Isoprot counter=+
CC1CCCCN1S(=O)(=O)c1ccc2c(c1)CCN2C(=O)C1CCC1 (stereo not given)	-32	0.64	-0.68	-0.31	-1	.	.
